Measurements: ChEMBL document CHEMBL4393708, “Pyridinylimidazoles as dual glycogen synthase kinase 3β/p38α mitogen-activated protein kinase inhibitors” (Eur J Med Chem, 2019)

How the values were obtained:
[1] = target: T1, Mitogen-activated protein kinase 14 (Homo sapiens, UniProt Q16539); assay: Inhibition of p38alpha MAPK (unknown origin) using ATF-2 as substrate after 1 hr by ELISA
[2] = target: Glycogen synthase kinase-3 beta (Homo sapiens, UniProt P49841); assay: Competitive inhibition of human recombinant full length GSK3beta using YRRAAVPPSPSLSRHSSPHQ(pS)EDEEE as substrate preincubated with enzyme for 10 mins followed by substrate and 25 uM ATP addition measured after 60 mins by ADP-Glo luminescence assay
Procedure, shortened: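 Compounds in serial dilutions were preincubated with kinase for 10 min at rt. Substrate/ATP was then added and the reaction ran 60 min at rt. ADP-Glo reagent 60 min, detection reagent 30 min, then luminescence read (500 ms integration).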

[3] = target: T1, Mitogen-activated protein kinase 14; assay: Inhibition of human recombinant p38alpha MAPK upto 10000 nM using Ulight-CFFKNIVTPRTPPPSQGK-amide as substrate measured after 30 mins by LANCE assay relative to control
[4] = target: Glycogen synthase kinase-3 alpha (Homo sapiens, UniProt P49840); assay: Inhibition of human recombinant full length GSK3alpha using YRRAAVPPSPSLSRHSSPHQ(pS)EDEEE as substrate preincubated with enzyme for 10 mins followed by substrate and 25 uM ATP addition measured after 60 mins by ADP-Glo luminescence assay
Procedure, shortened: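 Recombinant human GSK3α at 0.50 ng/µL, 25 µM ATP, 0.2 µg/µL substrate G50-58, serial compound dilutions. Kinase was preincubated with compound 10 min at rt, then run 60 min at rt after substrate/ATP addition. ADP-Glo reagent 60 min, detection reagent 30 min, luminescence read. Uninhibited-kinase and ATP/substrate-only controls were included.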

[5] = Metabolic stability in human liver microsomes assessed as parent compound remaining after 240 mins by LC-MS analysis relative to control; type: ADME, Microsome; settings: read-out: Stability
[6] = species on record: Homo sapiens; assay: Selectivity ratio, Ratio of IC50 for human recombinant full length GSK3beta to IC50 for p38alpha MAPK (unknown origin)
Procedure, shortened: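 GSK3β was measured by ADP-Glo using 0.58 ng/µL recombinant human enzyme, 25 µM ATP and 0.2 µg/µL substrate peptide G50-58. Kinase was preincubated with serial compound dilutions for 10 min at rt, then reacted for 60 min at rt, with luminescence read-out. p38α inhibition was measured by ELISA.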

[7] = test system: Blood; assay: Inhibition of LPS-induced TNFalpha production in human whole blood preincubated with compound for 15 mins followed by LPS addition measured after 2.5 hrs by ELISA; type: functional, tissue-based
[8] = Drug uptake in RjOrl:Swiss CD-1 mouse brain at 10 mg/kg, iv administered as single dose measured after 2 hrs by LC-MS analysis; type: ADME, organism-based; settings: read-out: Drug uptake
Procedure, shortened: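 Adult male RjOrl:Swiss CD-1 mice got one intravenous dose of 10 mg/kg. Plasma was sampled at 10, 30 and 120 min. After the last sample the mice were sacrificed and brains dissected. Blood and brain samples were prepared and analysed by LC-MS for parent and sulfoxide metabolite; brain levels reported as ng/g.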

[9] = Metabolic stability in human liver microsomes assessed as parent compound remaining after 60 mins by LC-MS analysis relative to control; type: ADME, Microsome; settings: read-out: Stability
[10] = Metabolic stability in human liver microsomes assessed as parent compound remaining after 30 mins by LC-MS analysis relative to control; type: ADME, Microsome; settings: read-out: Stability
[11] = Metabolic stability in human liver microsomes assessed as parent compound remaining after 10 mins by LC-MS analysis relative to control; type: ADME, Microsome; settings: read-out: Stability
[12] = Metabolic stability in human liver microsomes assessed as parent compound remaining after 20 mins by LC-MS analysis relative to control; type: ADME, Microsome; settings: read-out: Stability
[13] = Metabolic stability in human liver microsomes assessed as parent compound remaining after 120 mins by LC-MS analysis relative to control; type: ADME, Microsome; settings: read-out: Stability
[14] = Metabolic stability in human liver microsomes assessed as parent compound remaining after 180 mins by LC-MS analysis relative to control; type: ADME, Microsome; settings: read-out: Stability

Chain of Glycogen synthase kinase-3 alpha (P49840 whole entry): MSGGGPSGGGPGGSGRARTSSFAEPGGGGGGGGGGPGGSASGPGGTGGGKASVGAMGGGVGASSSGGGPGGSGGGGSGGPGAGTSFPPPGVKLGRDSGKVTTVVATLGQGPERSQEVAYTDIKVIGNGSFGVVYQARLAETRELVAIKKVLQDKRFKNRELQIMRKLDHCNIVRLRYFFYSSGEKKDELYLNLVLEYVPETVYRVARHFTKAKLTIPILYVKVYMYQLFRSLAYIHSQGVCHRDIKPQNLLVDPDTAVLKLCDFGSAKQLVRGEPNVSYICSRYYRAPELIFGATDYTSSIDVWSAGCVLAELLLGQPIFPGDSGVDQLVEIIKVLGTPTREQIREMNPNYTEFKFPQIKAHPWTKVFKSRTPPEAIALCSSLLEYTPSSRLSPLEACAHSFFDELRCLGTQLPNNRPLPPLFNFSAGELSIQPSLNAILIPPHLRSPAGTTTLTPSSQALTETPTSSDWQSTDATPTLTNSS
T1 sequence (Q16539 whole entry): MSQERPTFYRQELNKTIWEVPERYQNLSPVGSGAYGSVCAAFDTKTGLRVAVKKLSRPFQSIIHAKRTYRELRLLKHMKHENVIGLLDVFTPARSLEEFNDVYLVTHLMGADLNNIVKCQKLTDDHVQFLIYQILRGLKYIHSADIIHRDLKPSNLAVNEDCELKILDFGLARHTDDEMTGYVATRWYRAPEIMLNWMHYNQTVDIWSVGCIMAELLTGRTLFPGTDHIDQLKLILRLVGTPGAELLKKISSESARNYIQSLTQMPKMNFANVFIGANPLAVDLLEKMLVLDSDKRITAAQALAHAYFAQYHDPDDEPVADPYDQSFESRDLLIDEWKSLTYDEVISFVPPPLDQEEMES
Chain of Glycogen synthase kinase-3 beta (P49841 whole entry): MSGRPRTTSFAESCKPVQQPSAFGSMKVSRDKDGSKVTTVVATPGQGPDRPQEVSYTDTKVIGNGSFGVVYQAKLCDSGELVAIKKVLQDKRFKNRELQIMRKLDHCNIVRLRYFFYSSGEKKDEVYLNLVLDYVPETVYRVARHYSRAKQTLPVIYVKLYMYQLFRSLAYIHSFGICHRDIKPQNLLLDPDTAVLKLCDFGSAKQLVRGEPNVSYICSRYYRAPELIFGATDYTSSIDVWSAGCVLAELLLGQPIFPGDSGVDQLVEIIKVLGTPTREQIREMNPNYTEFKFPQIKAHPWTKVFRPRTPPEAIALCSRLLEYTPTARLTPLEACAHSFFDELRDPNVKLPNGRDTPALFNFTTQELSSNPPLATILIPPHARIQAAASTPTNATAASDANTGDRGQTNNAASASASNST

CSc1nc(-c2ccc(F)cc2)c(-c2ccnc(NC(=O)[C@H]3C[C@@H](Cl)C3)c2)[nH]1
IC50 [1]: 0.018 µM | IC50 [2]: 0.17 µM

Cc1ncc(-c2ccnc(NC(=O)C3CC3)c2)[nH]1
IC50 [2]: 1.68 µM | inhibition [3]: 1%

CSc1nc(-c2ccc(F)cc2)c(-c2ccnc(NC(=O)c3ccoc3)c2)[nH]1
IC50 [1]: 0.022 µM | IC50 [2]: 3.65 µM

O=C(Nc1cc(-c2[nH]c(SCc3ccccc3)nc2-c2ccc(F)cc2)ccn1)C1CC1
IC50 [1]: 0.041 µM | IC50 [4]: 0.853 µM | IC50 [2]: 0.229 µM

CSc1nc(-c2ccc(F)cc2)c(-c2ccnc(NC(=O)C3(C(F)(F)F)CC3)c2)[nH]1
IC50 [1]: 0.184 µM | IC50 [2]: > 10 µM

C[S+]([O-])c1nc(-c2ccc(F)cc2)c(-c2ccnc(NC(=O)C3CCC3)c2)[nH]1 (centres undefined)
IC50 [1]: 0.029 µM | IC50 [2]: 0.428 µM

CSc1nc(-c2ccc(F)cc2)c(-c2ccnc(NC(=O)C3CC(=O)C3)c2)[nH]1
IC50 [1]: 0.02 µM | IC50 [2]: 0.183 µM

COc1cc(CC(=O)Nc2cc(-c3[nH]c(SC)nc3-c3ccc(F)cc3)ccn2)cc(OC)c1OC
IC50 [1]: 0.013 µM | IC50 [2]: 0.51 µM

COc1cc(CCC(=O)Nc2cc(-c3[nH]c(SCc4ccccc4)nc3-c3ccc(F)cc3)ccn2)cc(OC)c1OC
IC50 [1]: 0.061 µM | IC50 [2]: 1.15 µM

COc1cc(CCC(=O)Nc2cc(-c3[nH]c(SC)nc3-c3ccc(F)cc3)ccn2)cc(OC)c1OC
IC50 [1]: 0.088 µM | IC50 [4]: 2.05 µM | IC50 [2]: 0.363 µM

CSc1nc(-c2ccc(F)cc2)c(-c2ccnc(NC(=O)CC3CC3)c2)[nH]1
IC50 [1]: 0.015 µM | IC50 [2]: 0.215 µM

O=C(Cc1ccc(F)cc1)Nc1cc(-c2[nH]c(SCc3ccccc3)nc2-c2ccc(F)cc2)ccn1
remaining at 4 h [5]: 66% | IC50 [1]: 0.003 µM | IC50 [2]: 1.5 µM | Ratio IC50 [6]: > 500

CSc1nc(-c2ccc(F)cc2)c(-c2ccnc(NC(=O)C3CCCO3)c2)[nH]1 (centres undefined)
IC50 [1]: 0.028 µM | IC50 [2]: 0.527 µM

CSc1nc(-c2ccc(F)cc2)c(-c2ccnc(NC(=O)C3CCC(=O)C3)c2)[nH]1 (centres undefined)
IC50 [1]: 0.021 µM | IC50 [2]: 0.073 µM

C[S+]([O-])c1ccc(-c2nc(-c3ccc(F)cc3)c(-c3ccncc3)[nH]2)cc1 (centres undefined) [SB-203580]
IC50 [7]: 3.2 µM

CSc1nc(-c2ccc(F)cc2)c(-c2ccnc(NC(=O)C3CCC3)c2)[nH]1
IC50 [1]: 0.027 µM | IC50 [2]: 0.132 µM

CSc1nc(-c2ccc(F)cc2)c(-c2ccnc(NC(=O)c3ccccn3)c2)[nH]1
IC50 [1]: 0.042 µM | IC50 [2]: > 10 µM

Cc1nc(-c2ccc(F)cc2)c(-c2ccnc(NC(=O)C3CC3)c2)[nH]1
IC50 [1]: 0.019 µM | IC50 [2]: 0.053 µM

O=C(Nc1cc(-c2[nH]c(SCc3ccccc3)nc2-c2ccc(F)cc2)ccn1)C1CCCC1
IC50 [1]: 0.02 µM | IC50 [2]: 0.663 µM

COc1cccc(CCC(=O)Nc2cc(-c3[nH]c(SC)nc3-c3ccc(F)cc3)ccn2)c1
IC50 [1]: 0.036 µM | IC50 [2]: 0.471 µM

CC(=O)Nc1cc(-c2[nH]c(SCc3ccccc3)nc2-c2ccc(F)cc2)ccn1
IC50 [1]: 0.051 µM | IC50 [2]: 0.56 µM

CSc1nc(-c2ccc(F)cc2)c(-c2ccnc(NC(C)=O)c2)[nH]1
IC50 [1]: 0.045 µM | IC50 [2]: 0.152 µM

O=C(Nc1cc(-c2[nH]c(-c3ccco3)nc2-c2ccc(F)cc2)ccn1)C1CC1
IC50 [1]: 0.018 µM | IC50 [2]: 0.156 µM

CSc1nc(-c2ccc(F)cc2)c(-c2ccnc(NC(=O)C3CC3)c2)n1C
IC50 [1]: 0.222 µM | IC50 [2]: 0.638 µM

O=C(Nc1cc(-c2[nH]c(-c3ccccc3)nc2-c2ccc(F)cc2)ccn1)C1CC1
IC50 [1]: 0.027 µM | IC50 [2]: 0.57 µM

CSc1nc(-c2ccc(F)cc2)c(-c2ccnc(NC(=O)C3CCCC3)c2)[nH]1
IC50 [1]: 0.04 µM | IC50 [2]: 0.136 µM

O=C(Nc1cc(-c2[nH]c(CCc3ccccc3)nc2-c2ccc(F)cc2)ccn1)C1CC1
IC50 [1]: 0.02 µM | IC50 [2]: 0.133 µM

CSc1nc(-c2ccc(F)cc2)c(-c2ccnc(NC(=O)CN3CCCC3=O)c2)[nH]1
IC50 [1]: 0.023 µM | IC50 [2]: 0.126 µM

CSc1nc(-c2ccc(F)cc2)c(-c2ccnc(NC(=O)CCc3ccc(C(F)(F)F)cc3)c2)[nH]1
IC50 [1]: 0.027 µM | IC50 [2]: 0.956 µM

CSc1nc(-c2ccnc(NC(=O)C3CC3)c2)c(-c2ccc(F)cc2)n1C
IC50 [1]: 1.6 µM | IC50 [2]: 1.78 µM

COc1ccc(CCC(=O)Nc2cc(-c3[nH]c(SC)nc3-c3ccc(F)cc3)ccn2)cc1
IC50 [1]: 0.055 µM | IC50 [2]: 0.542 µM

C[S+]([O-])c1nc(-c2ccc(F)cc2)c(-c2ccnc(NC(=O)C3CC3)c2)[nH]1 (centres undefined)
IC50 [1]: 0.044 µM | IC50 [4]: 1.34 µM | IC50 [2]: 0.236 µM | concentration at 2 h [8]: 65.8 ng/g

CSc1nc(-c2ccc(F)cc2)c(-c2ccnc(NC(=O)[C@H]3C[C@H](Cl)C3)c2)[nH]1
IC50 [1]: 0.038 µM | IC50 [2]: 0.395 µM

CSc1nc(-c2ccc(F)cc2)c(-c2ccnc(NC(=O)Cc3ccc(C(F)(F)F)cc3)c2)[nH]1
IC50 [1]: 0.029 µM | IC50 [2]: 3.24 µM

CSc1nc(-c2ccc(F)cc2)c(-c2ccnc(NCC3CC3)c2)[nH]1
IC50 [1]: 0.014 µM | IC50 [2]: > 10 µM

CSc1nc(-c2ccc(F)cc2)c(-c2ccnc(NC(=O)[C@@H]3C[C@H]3c3ccccc3)c2)[nH]1 (relative stereo)
IC50 [1]: 0.015 µM | IC50 [2]: 0.808 µM

O=C(Nc1cc(-c2[nH]cnc2-c2ccc(F)cc2)ccn1)C1CC1
IC50 [1]: 0.019 µM | IC50 [2]: 0.064 µM

O=C(Nc1cc(-c2[nH]c(Cc3ccccc3)nc2-c2ccc(F)cc2)ccn1)C1CC1
remaining at 4 h [5]: 66.1% | IC50 [1]: 0.018 µM | remaining at 1 h [9]: 69.4% | IC50 [4]: 0.428 µM | IC50 [2]: 0.059 µM | remaining at 0.5 h [10]: 78.1% | remaining at 10 min [11]: 92.4% | remaining at 20 min [12]: 83.6% | remaining at 2 h [13]: 69.8% | remaining at 3 h [14]: 68.7%
